Reference: ChEMBL document CHEMBL1123801, “Synthesis and antifungal activity of new 1-vinylimidazoles” (1987)
In brackets after ≈: the same amount, converted by molar mass.

The compounds below were run on Trichophyton benhamiae (assay: Minimum inhibitory concentration against Trichophyton mentagrophyte IFO 5810). Settings: not given.
Type: functional
How it was run: (§1)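 Agar dilution on Sabouraud's glucose agar. Inocula 1×10^6 cells/mL for the yeast strains (C. albicans IFO 1060, 1388) and 1×10^6 conidia/mL for the dermatophytes (T. mentagrophytes IFO 5809, 5810; T. rubrum IFO 5467, 5807). MIC in μg/mL, lowest value of duplicated experiments.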

Row | SMILES | MIC [µg/mL]
1 | Clc1ccccc1C(c1ccccc1)(c1ccccc1)n1ccnc1 [CLOTRIMAZOLE] | 0.4 (≈ 1.16 µM)

Each compound was assayed on Trichophyton benhamiae (assay: Minimum inhibitory concentration against Trichophyton mentagrophytes IFO 5809). Settings: not given.
Type: functional, Arthroderma benhamiae
How it was run: as §1

Row | SMILES | MIC [µg/mL]
2 | C=C(c1cc(Cl)ccc1OCc1ccccc1)n1ccnc1 | 1.6 (≈ 5.15 µM)
3 | C=C(c1ccccc1OCc1ccsc1Cl)n1ccnc1 | 1.6 (≈ 5.05 µM)
4 | CC=C(c1ccccc1OCc1ccc(Cl)c(Cl)c1)n1ccnc1 | 0.8 (≈ 2.23 µM)
5 | C/C=C(\c1ccccc1OCc1ccc(Cl)cc1)n1ccnc1 | 0.8 (≈ 2.46 µM)
6 | CC(C)=C(c1ccccc1OCc1ccc(Cl)cc1)n1ccnc1 | 1.6 (≈ 4.72 µM)
7 | C=C(c1ccccc1OCc1cccc(Cl)c1)n1ccnc1 [CROCONAZOLE] | 0.8 (≈ 2.57 µM)
8 | C/C=C(/c1ccccc1OCc1ccc(Cl)cc1)n1ccnc1 | 1.6 (≈ 4.93 µM)
9 | C=C(c1cc(Cl)ccc1OCc1ccc(Cl)cc1)n1ccnc1 | 1.6 (≈ 4.63 µM)
10 | C=C(c1ccccc1OCc1ccc(Cl)cc1)n1ccnc1 | 1.6 (≈ 5.15 µM)

Each compound was assayed on Aspergillus fumigatus (assay: Minimum inhibitory concentration (MIC) against Aspergillus fumigatus). Settings: not given.
Type: functional
How it was run: (§2)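 Broth microdilution in Sabouraud's glucose broth. Final inocula 1×10^5 cells/mL for the yeast (C. albicans) and 1×10^5 conidia/mL for the mold (A. fumigatus) and the dermatophyte (T. asteroides). MIC read as the fungistatic end point. Lowest value of duplicated experiments.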

Row | SMILES | MIC [µg/mL]
11 | C=C(c1cc(Cl)ccc1OCc1ccccc1)n1ccnc1 | 3.1 (≈ 9.97 µM)
12 | C=C(c1ccccc1OCc1ccsc1Cl)n1ccnc1 | 1.6 (≈ 5.05 µM)
13 | CC=C(c1ccccc1OCc1ccc(Cl)c(Cl)c1)n1ccnc1 | 0.4 (≈ 1.11 µM)
14 | C/C=C(\c1ccccc1OCc1ccc(Cl)cc1)n1ccnc1 | 3.1 (≈ 9.54 µM)
15 | CC(C)=C(c1ccccc1OCc1ccc(Cl)cc1)n1ccnc1 | 6.2 (≈ 18.3 µM)
16 | C=C(c1ccccc1OCc1cccc(Cl)c1)n1ccnc1 [CROCONAZOLE] | 3.1 (≈ 9.97 µM)
17 | C/C=C(/c1ccccc1OCc1ccc(Cl)cc1)n1ccnc1 | 3.1 (≈ 9.54 µM)
18 | C=C(c1cc(Cl)ccc1OCc1ccc(Cl)cc1)n1ccnc1 | 3.1 (≈ 8.98 µM)
19 | C=C(c1ccccc1OCc1ccc(Cl)cc1)n1ccnc1 | 3.1 (≈ 9.97 µM)

The compounds below were run on Trichophyton rubrum (assay: Minimum inhibitory concentration against Trichophyton rubrum IFO 5467). Settings: not given.
Type: functional
How it was run: as §1

Row | SMILES | MIC [µg/mL]
20 | Clc1ccccc1C(c1ccccc1)(c1ccccc1)n1ccnc1 [CLOTRIMAZOLE] | 0.8 (≈ 2.32 µM)
21 | C=C(c1ccccc1OCc1ccsc1Cl)n1ccnc1 | 0.4 (≈ 1.26 µM)
22 | CC=C(c1ccccc1OCc1ccc(Cl)c(Cl)c1)n1ccnc1 | 0.8 (≈ 2.23 µM)
23 | C/C=C(\c1ccccc1OCc1ccc(Cl)cc1)n1ccnc1 | 0.8 (≈ 2.46 µM)
24 | CC(C)=C(c1ccccc1OCc1ccc(Cl)cc1)n1ccnc1 | 1.6 (≈ 4.72 µM)
25 | C=C(c1ccccc1OCc1cccc(Cl)c1)n1ccnc1 [CROCONAZOLE] | 0.4 (≈ 1.29 µM)
26 | C/C=C(/c1ccccc1OCc1ccc(Cl)cc1)n1ccnc1 | 0.8 (≈ 2.46 µM)
27 | C=C(c1cc(Cl)ccc1OCc1ccc(Cl)cc1)n1ccnc1 | 0.8 (≈ 2.32 µM)
28 | C=C(c1ccccc1OCc1ccc(Cl)cc1)n1ccnc1 | 0.8 (≈ 2.57 µM)

The compounds below were run on Candida albicans (assay: Minimum inhibitory concentration (MIC) against Candida albicans). Settings: not given.
Type: functional
How it was run: as §2

Row | SMILES | MIC [µg/mL]
29 | C=C(c1cc(Cl)ccc1OCc1ccccc1)n1ccnc1 | 6.2 (≈ 19.9 µM)
30 | C=C(c1ccccc1OCc1ccsc1Cl)n1ccnc1 | 6.2 (≈ 19.6 µM)
31 | CC=C(c1ccccc1OCc1ccc(Cl)c(Cl)c1)n1ccnc1 | 6.2 (≈ 17.3 µM)
32 | C/C=C(\c1ccccc1OCc1ccc(Cl)cc1)n1ccnc1 | 6.2 (≈ 19.1 µM)
33 | CC(C)=C(c1ccccc1OCc1ccc(Cl)cc1)n1ccnc1 | 3.1 (≈ 9.15 µM)
34 | C=C(c1ccccc1OCc1cccc(Cl)c1)n1ccnc1 [CROCONAZOLE] | 3.1 (≈ 9.97 µM)
35 | C/C=C(/c1ccccc1OCc1ccc(Cl)cc1)n1ccnc1 | 6.2 (≈ 19.1 µM)
36 | C=C(c1cc(Cl)ccc1OCc1ccc(Cl)cc1)n1ccnc1 | 12.5 (≈ 36.2 µM)
37 | C=C(c1ccccc1OCc1ccc(Cl)cc1)n1ccnc1 | 6.2 (≈ 19.9 µM)

Each compound was assayed on Trichophyton benhamiae (assay: Minimum inhibitory concentration against Trichophyton mentagrophyte IFO 5809). Settings: not given.
Type: functional
How it was run: as §1

Row | SMILES | MIC [µg/mL]
38 | Clc1ccccc1C(c1ccccc1)(c1ccccc1)n1ccnc1 [CLOTRIMAZOLE] | 0.8 (≈ 2.32 µM)

The compounds below were run on Candida albicans (assay: Minimum inhibitory concentration against Candida albicans IFO 1388). Settings: not given.
Type: functional
How it was run: as §1

Row | SMILES | MIC [µg/mL]
39 | Clc1ccccc1C(c1ccccc1)(c1ccccc1)n1ccnc1 [CLOTRIMAZOLE] | 12.5 (≈ 36.2 µM)
40 | C=C(c1cc(Cl)ccc1OCc1ccccc1)n1ccnc1 | 12.5 (≈ 40.2 µM)
41 | C=C(c1ccccc1OCc1ccsc1Cl)n1ccnc1 | 12.5 (≈ 39.5 µM)
42 | CC=C(c1ccccc1OCc1ccc(Cl)c(Cl)c1)n1ccnc1 | 12.5 (≈ 34.8 µM)
43 | C/C=C(\c1ccccc1OCc1ccc(Cl)cc1)n1ccnc1 | 12.5 (≈ 38.5 µM)
44 | CC(C)=C(c1ccccc1OCc1ccc(Cl)cc1)n1ccnc1 | 12.5 (≈ 36.9 µM)
45 | C=C(c1ccccc1OCc1cccc(Cl)c1)n1ccnc1 [CROCONAZOLE] | 12.5 (≈ 40.2 µM)
46 | C/C=C(/c1ccccc1OCc1ccc(Cl)cc1)n1ccnc1 | 12.5 (≈ 38.5 µM)
47 | C=C(c1cc(Cl)ccc1OCc1ccc(Cl)cc1)n1ccnc1 | 12.5 (≈ 36.2 µM)
48 | C=C(c1ccccc1OCc1ccc(Cl)cc1)n1ccnc1 | 12.5 (≈ 40.2 µM)

What follows are compounds tested on Trichophyton benhamiae (assay: Minimum inhibitory concentration against Trichophyton mentagrophytes IFO 5810). Settings: not given.
Type: functional, Arthroderma benhamiae
How it was run: as §1

Row | SMILES | MIC [µg/mL]
49 | C=C(c1cc(Cl)ccc1OCc1ccccc1)n1ccnc1 | 1.6 (≈ 5.15 µM)
50 | C=C(c1ccccc1OCc1ccsc1Cl)n1ccnc1 | 0.8 (≈ 2.53 µM)
51 | CC=C(c1ccccc1OCc1ccc(Cl)c(Cl)c1)n1ccnc1 | 0.8 (≈ 2.23 µM)
52 | C/C=C(\c1ccccc1OCc1ccc(Cl)cc1)n1ccnc1 | 0.8 (≈ 2.46 µM)
53 | CC(C)=C(c1ccccc1OCc1ccc(Cl)cc1)n1ccnc1 | 0.8 (≈ 2.36 µM)
54 | C=C(c1ccccc1OCc1cccc(Cl)c1)n1ccnc1 [CROCONAZOLE] | 0.8 (≈ 2.57 µM)
55 | C/C=C(/c1ccccc1OCc1ccc(Cl)cc1)n1ccnc1 | 0.8 (≈ 2.46 µM)
56 | C=C(c1cc(Cl)ccc1OCc1ccc(Cl)cc1)n1ccnc1 | 1.6 (≈ 4.63 µM)
57 | C=C(c1ccccc1OCc1ccc(Cl)cc1)n1ccnc1 | 0.8 (≈ 2.57 µM)

Each compound was assayed on Trichophyton benhamiae (assay: Minimum inhibitory concentration against Trichophyton asteroides). Settings: not given.
Type: functional
How it was run: as §2

Row | SMILES | MIC [µg/mL]
58 | C=C(c1cc(Cl)ccc1OCc1ccccc1)n1ccnc1 | 0.1 (≈ 0.322 µM)
59 | C=C(c1ccccc1OCc1ccsc1Cl)n1ccnc1 | 0.1 (≈ 0.316 µM)
60 | CC=C(c1ccccc1OCc1ccc(Cl)c(Cl)c1)n1ccnc1 | 0.1 (≈ 0.278 µM)
61 | C/C=C(\c1ccccc1OCc1ccc(Cl)cc1)n1ccnc1 | 0.1 (≈ 0.308 µM)
62 | CC(C)=C(c1ccccc1OCc1ccc(Cl)cc1)n1ccnc1 | 0.1 (≈ 0.295 µM)
63 | C=C(c1ccccc1OCc1cccc(Cl)c1)n1ccnc1 [CROCONAZOLE] | 0.1 (≈ 0.322 µM)
64 | C/C=C(/c1ccccc1OCc1ccc(Cl)cc1)n1ccnc1 | 0.1 (≈ 0.308 µM)
65 | C=C(c1cc(Cl)ccc1OCc1ccc(Cl)cc1)n1ccnc1 | 0.1 (≈ 0.29 µM)
66 | C=C(c1ccccc1OCc1ccc(Cl)cc1)n1ccnc1 | 0.1 (≈ 0.322 µM)

What follows are compounds tested on Candida albicans (assay: Inhibition of pseudomycelium formation of Candida albicans.). Settings: read-out: MEC.
Type: functional
How it was run: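 C. albicans KE-2 (clinical isolate), final inoculum 1×10^6 yeast cells/mL in EMEM with 20% calf serum. Compounds serially diluted by the microtiter dilution system used for MICs. After incubation, wells Giemsa-stained (5% in phosphate buffer) and examined microscopically. MEC (μg/mL) = lowest concentration preventing typical pseudomycelium formation. Lowest value of duplicated experiments.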

Row | SMILES | minimal effective concentration [µg/mL]
67 | C=C(c1ccccc1OCc1ccsc1Cl)n1ccnc1 | 0.8

Each compound was assayed on Trichophyton rubrum (assay: Minimum inhibitory concentration against Trichophyton rubrum IFO 5467). Settings: not given.

Row | SMILES | MIC [µg/mL]
68 | C=C(c1cc(Cl)ccc1OCc1ccccc1)n1ccnc1 | 1.6 (≈ 5.15 µM)

The compounds below were run on Candida albicans (assay: Minimum inhibitory concentration against Candida albicans IFO 1060). Settings: not given.
Type: functional
How it was run: as §1

Row | SMILES | MIC [µg/mL]
69 | Clc1ccccc1C(c1ccccc1)(c1ccccc1)n1ccnc1 [CLOTRIMAZOLE] | 6.3 (≈ 18.3 µM)
70 | C=C(c1cc(Cl)ccc1OCc1ccccc1)n1ccnc1 | 12.5 (≈ 40.2 µM)
71 | C=C(c1ccccc1OCc1ccsc1Cl)n1ccnc1 | 12.5 (≈ 39.5 µM)
72 | CC=C(c1ccccc1OCc1ccc(Cl)c(Cl)c1)n1ccnc1 | 6.3 (≈ 17.5 µM)
73 | C/C=C(\c1ccccc1OCc1ccc(Cl)cc1)n1ccnc1 | 12.5 (≈ 38.5 µM)
74 | CC(C)=C(c1ccccc1OCc1ccc(Cl)cc1)n1ccnc1 | 12.5 (≈ 36.9 µM)
75 | C=C(c1ccccc1OCc1cccc(Cl)c1)n1ccnc1 [CROCONAZOLE] | 6.3 (≈ 20.3 µM)
76 | C/C=C(/c1ccccc1OCc1ccc(Cl)cc1)n1ccnc1 | 12.5 (≈ 38.5 µM)
77 | C=C(c1cc(Cl)ccc1OCc1ccc(Cl)cc1)n1ccnc1 | 12.5 (≈ 36.2 µM)
78 | C=C(c1ccccc1OCc1ccc(Cl)cc1)n1ccnc1 | 6.3 (≈ 20.3 µM)

Each compound was assayed on Trichophyton rubrum (assay: Minimum inhibitory concentration against Trichophyton rubrum IFO 5807). Settings: not given.
Type: functional
How it was run: as §1

Row | SMILES | MIC [µg/mL]
79 | Clc1ccccc1C(c1ccccc1)(c1ccccc1)n1ccnc1 [CLOTRIMAZOLE] | 0.8 (≈ 2.32 µM)
80 | C=C(c1cc(Cl)ccc1OCc1ccccc1)n1ccnc1 | 0.8 (≈ 2.57 µM)
81 | C=C(c1ccccc1OCc1ccsc1Cl)n1ccnc1 | 0.8 (≈ 2.53 µM)
82 | CC=C(c1ccccc1OCc1ccc(Cl)c(Cl)c1)n1ccnc1 | 0.8 (≈ 2.23 µM)
83 | C/C=C(\c1ccccc1OCc1ccc(Cl)cc1)n1ccnc1 | 0.8 (≈ 2.46 µM)
84 | CC(C)=C(c1ccccc1OCc1ccc(Cl)cc1)n1ccnc1 | 0.8 (≈ 2.36 µM)
85 | C=C(c1ccccc1OCc1cccc(Cl)c1)n1ccnc1 [CROCONAZOLE] | 0.4 (≈ 1.29 µM)
86 | C/C=C(/c1ccccc1OCc1ccc(Cl)cc1)n1ccnc1 | 1.6 (≈ 4.93 µM)
87 | C=C(c1cc(Cl)ccc1OCc1ccc(Cl)cc1)n1ccnc1 | 0.8 (≈ 2.32 µM)
88 | C=C(c1ccccc1OCc1ccc(Cl)cc1)n1ccnc1 | 0.8 (≈ 2.57 µM)
